Data on 5 compounds can be found in ChEMBL document CHEMBL4400527, “Development of bioactive gemcitabine-D-Lys6-GnRH prodrugs with linker-controllable drug release rate and enhanced biopharmaceutical profile” (Eur J Med Chem, 2019).

SMILES strings stand for the structures. pIC50: −log10 of the molar value.

Series [1] concerns the target T1, Gonadotropin-releasing hormone receptor (Homo sapiens, UniProt P30968).
T1 sequence (P30968 whole entry): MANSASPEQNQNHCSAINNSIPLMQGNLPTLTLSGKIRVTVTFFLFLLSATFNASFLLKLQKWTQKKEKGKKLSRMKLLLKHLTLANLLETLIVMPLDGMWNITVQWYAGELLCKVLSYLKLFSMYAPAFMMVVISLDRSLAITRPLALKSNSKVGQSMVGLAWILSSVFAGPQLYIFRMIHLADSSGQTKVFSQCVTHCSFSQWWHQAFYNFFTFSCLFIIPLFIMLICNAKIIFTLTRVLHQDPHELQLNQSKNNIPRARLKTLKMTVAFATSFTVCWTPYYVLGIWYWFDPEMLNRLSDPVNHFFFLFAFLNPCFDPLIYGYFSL
The experiment in a line: Displacement of [125I]-D-Tyr6-His5-GnRH from recombinant human GnRH receptor expressed in HEK293 cell membrane measured after 16 to 19 hrs by gamma counting method. Format: cell membranes. The essentials:
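Membranes from HEK 293 cells stably expressing human GnRH-R were incubated with 100,000-120,000 cpm [¹²⁵I]-D-Tyr⁶-His⁵-GnRH plus increasing conjugate concentrations. Buffer was 25 mM HEPES, 1 mM CaCl₂, 10 mM MgCl₂, 0.5% BSA, pH 7.4, final volume 0.2 mL, 4 °C for 16-19 h. Samples filtered on PEI-soaked GF/C, washed with ice-cold Tris-HCl and gamma counted. Nonspecific binding defined with 1000 nM triptorelin.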

In another series the test system is DU-145. The experiment in a line: Antiproliferative activity against human DU145 cells measured after 72 hrs by MTT assay. The series is classed as functional, cell-based. To be noted: DU-145, 72 h. The method in brief:
(§1)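 Cells (RPMI for DU145, PC3, MDA-MB-231; DMEM for MCF7; 10% FBS, 37 °C, 5% CO₂) plated at 5 x 10³/well. After 24 h, medium replaced with compound at 10-40,000 nM for 72 h. MTT 0.3 mg/mL in PBS for 3 h, formazan dissolved in DMSO, OD at 570 nm with 690 nm reference. IC50 from four-parameter logistic fit; three experiments in triplicate.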

The next series concerns PC-3. In words: Antiproliferative activity against human PC3 cells measured after 72 hrs by MTT assay. The series is classed as functional, cell-based. To be noted: PC-3, 72 h. The method in brief:
as §1

The next series has as its system MDA-MB-231. In words: Antiproliferative activity against human MDA-MB-231 cells measured after 72 hrs by MTT assay. The series is classed as functional, cell-based. Conditions: MDA-MB-231, 72 h. The method in brief: as §1
The subject of another series is MCF7. The experiment in a line: Antiproliferative activity against human MCF7 cells measured after 72 hrs by MTT assay. Format: functional, cell-based. Conditions: MCF7, 72 h. The method in brief: as §1
(In general: Tetrazolium dyes change colour on reduction, which living cells bring about.)

Series [2] in a line: Stability of the compound in RPMI medium at 1 uM measured after 72 hrs by LC-MS/MS analysis. The series is classed as physicochemical. The method in brief:
(§2)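 Conjugates at 1 µΜ incubated at 37 °C in RPMI with 10% FBS and 1% P/S. Triplicate samples taken at 0, 1, 2, 4, 8, 24, 48 and 72 h, mixed with initial mobile phase, stored at -80 °C. Analysed by LC-MS/MS.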

Series [3] is described as follows: Stability of the compound in human plasma at 1 ug/ml measured up to 4 hrs by LC-MS/MS analysis. Format: ADME, cell-free. The method in brief: (§3)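 Human plasma spiked with conjugate at 1 µg/mL. Triplicate 50 µL samples taken at 0, 0.08, 0.5, 1 and 4 h, mixed with 150 µL acetonitrile and stored at -80 °C. Intact conjugate and released gemcitabine followed.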
Series [4] is described as follows: Prodrug activation in human plasma assessed as gemcitabine release at 1 ug/ml measured up to 4 hrs by LC-MS/MS analysis. Format: cell-free. The essentials:
as §3

A short description of series [5]: Drug level in C57BL/6N mouse blood at 10 mg/kg, ip measured after 15 mins by LC-MS/MS analysis. Format: ADME, organism-based. To be noted: whole blood, read-out: Drug uptake. The essentials: (§4)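 Male C57BL/6N mice, 8-12 weeks old, fasted overnight (n = 5/group), given conjugate 10 mg/kg (6.3 µmol/kg) IP in saline. Serial tail bleeds of 10 µL at 0.25, 0.5, 1, 2, 4, 6 and 8 h into 0.1 M citric acid, pH 4.5. Stored at -80 °C, processed by protein precipitation and evaporation. Conjugate, gemcitabine and dFdU measured.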

Series [6] is described as follows: Drug level in C57BL/6N mouse blood at 10 mg/kg, ip measured after 30 mins by LC-MS/MS analysis. Format: ADME, organism-based. Conditions: whole blood, read-out: Drug uptake. The method in brief:
as §4

The nature of series [7]: Prodrug activation in C57BL/6N mouse blood assessed as dFdU release at 10 mg/kg, ip measured up to 8 hrs by LC-MS/MS analysis. Format: organism-based. To be noted: in vivo. The method in brief: as §4
A short description of series [8]: AUC (1 to 8 hrs) in human DU145 cells assessed per million cells at 10 uM by LC-MS/MS analysis. More on the design: time 1-8 hr, dose 10 uM. To be noted: du-145, 10 µM. The series is classed as ADME, cell-based. The essentials: (§5)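 DU145 cells seeded at 2 x 10⁶ cells/well and exposed to 10 µΜ compound for 1, 4 or 8 h. Medium removed, cells washed twice with ice-cold PBS, lysed in ice-cold MeCN-water (3:2) by scraping, then vortexed, sonicated and spun 3 min at 16,060 g. Conjugate, gemcitabine and dFdU quantified per 10⁶ cells.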

Series [9] is described as follows: Prodrug activation in human DU145 cells assessed as gemcitabine release at 10 uM measured after 8 hrs by LC-MS/MS analysis. The series is classed as cell-based. Conditions: du-145, 8 h. The essentials:
as §5

A short description of series [10]: Prodrug activation in human DU145 cells assessed as dFdU release at 10 uM measured after 8 hrs by LC-MS/MS analysis. Format: cell-based. To be noted: du-145, 8 h. The method in brief: as §5
The nature of series [11]: Stability of the compound in RPMI medium assessed as compound degradation at 1 uM measured <24 hrs by LC-MS/MS analysis. Format: physicochemical. To be noted: read-out: Drug degradation. The method in brief: as §2
Series [12] can be described thus: Prodrug activation in C57BL/6N mouse blood assessed as gemcitabine release at 10 mg/kg, ip measured up to 8 hrs by LC-MS/MS analysis. The series is classed as organism-based. Conditions: in vivo. The method in brief: as §4
Series [13] can be described thus: Prodrug activation in C57BL/6N mouse blood assessed as gemcitabine release at 10 mg/kg, ip measured after 30 mins by LC-MS/MS analysis. To be noted: in vivo, 0.5 h. Format: organism-based. The essentials:
as §4

The nature of series [14]: Prodrug activation in C57BL/6N mouse blood assessed as dFdU release at 10 mg/kg, ip measured after 1 hr by LC-MS/MS analysis. Format: organism-based. Conditions: in vivo. The method in brief: as §4
The nature of series [15]: Cmax in human DU145 cells assessed per million cells at 10 uM measured after 4 hrs by LC-MS/MS analysis. To be noted: du-145, 4 h. The series is classed as ADME, cell-based. Also noted: dose 10 uM. The method in brief:
as §5

As a reminder, the pIC50 is the negative decadic logarithm of the IC50, by convention in mol/L. Consider `CC(C)C[C@H](NC(=O)[C@@H](CCCCNC(=O)OC[C@H]1O[C@@H](n2ccc(N)nc2=O)C(F)(F)[C@@H]1O)NC(=O)[C@H](Cc1ccc(O)cc1)NC(=O)[C@H](CO)NC(=O)[C@H](Cc1c[nH]c2ccccc12)NC(=O)[C@H](Cc1cnc[nH]1)NC(=O)[C@@H]1CCC(=O)N1)C(=O)N[C@@H](CCCNC(=N)N)C(=O)N1CCC[C@H]1C(=O)NCC(N)=O`, for which the negative logarithm of the IC50 (pIC50) in series [1] is 9.16; with DU-145 it was below 4.40; in the series with PC-3, below 4.40; in the series on MDA-MB-231, below 4.40; with MCF7 it was 6.21. The Stability result in series [2] and in series [3] was “Stable” each time. For the same compound, the Drug metabolism entry in series [4], in series [7], in series [9] and in [10] was “Metabolite_Notdetected” each time. The concentration at 0.25 h in series [5] turned out to be 4000 ng/mL. The concentration at 0.5 h in series [6] was 4000 ng/mL. Also, the AUC in series [8] is 62.8 ng/10^6 cells × hr.
For the compound `Nc1ccn([C@@H]2O[C@H](CO)[C@@H](O)C2(F)F)c(=O)n1` [GEMCITABINE], the pIC50 in the series on DU-145 was 6.67; in the series on PC-3, 6.38; with MDA-MB-231, 5.80; in the series on MCF7, 7.42. In addition, the concentration at 0.5 h in [6] worked out at 3 ng/mL.
In the case of `CC(C)C[C@H](NC(=O)[C@@H](CCCCNC(=O)CCCCCNC(=O)CCC(=O)OC[C@H]1O[C@@H](n2ccc(N)nc2=O)C(F)(F)[C@@H]1O)NC(=O)[C@H](Cc1ccc(O)cc1)NC(=O)[C@H](CO)NC(=O)[C@H](Cc1c[nH]c2ccccc12)NC(=O)[C@H](Cc1cnc[nH]1)NC(=O)[C@@H]1CCC(=O)N1)C(=O)N[C@@H](CCCNC(=N)N)C(=O)N1CCC[C@H]1C(=O)NCC(N)=O`, the pIC50 in series [1] was 8.62; in the series with DU-145, 6.16; in the series with PC-3, 6.03; in the series on MDA-MB-231 it was 5.62; with MCF7, 7.26. Further, the degraded at 24 h, 1 µM in [11] is 100%. For the same compound, the Stability result in [3] is reported as “Unstable”. In addition, the Drug metabolism entry in [4] is “Metabolite_Detected”; in [12] it was “Metabolite_Detected”; in series [13], 300 ng/mL; in series [14] it was 500 ng/mL; in series [9], “Metabolite_Detected”; in series [10], “Metabolite_Notdetected”. Besides, the Cmax in series [15] came to 8 ng/10^6 cells. In series [8], the AUC came out at 38.6 ng/10^6 cells × hr.
With `CC(C)C[C@H](NC(=O)[C@@H](CCCCNC(=O)O[C@@H]1[C@@H](CO)O[C@@H](n2ccc(N)nc2=O)C1(F)F)NC(=O)[C@H](Cc1ccc(O)cc1)NC(=O)[C@H](CO)NC(=O)[C@H](Cc1c[nH]c2ccccc12)NC(=O)[C@H](Cc1cnc[nH]1)NC(=O)[C@@H]1CCC(=O)N1)C(=O)N[C@@H](CCCNC(=N)N)C(=O)N1CCC[C@H]1C(=O)NCC(N)=O`, the pIC50 in [1] was 9.96; with DU-145, 5.01; in the series with PC-3 it was below 4.40; in the series with MDA-MB-231, below 4.40; in the series with MCF7, 6.35. Also, the Stability result in series [2] and in series [3] was “Stable” each time. In addition, the Drug metabolism result in [4], in series [7], in series [9] and in series [10] was “Metabolite_Notdetected” each time. Besides, in series [5], the concentration at 0.25 h was 4000 ng/mL. The concentration at 0.5 h in series [6] came out at 5000 ng/mL. Moreover, the Cmax in series [15] is listed as 15 ng/10^6 cells in 4 h. This compound came in with an AUC in [8] of 88.7 ng/10^6 cells × hr.
On to `CC(C)C[C@H](NC(=O)[C@@H](CCCCN)NC(=O)[C@H](Cc1ccc(O)cc1)NC(=O)[C@H](CO)NC(=O)[C@H](Cc1c[nH]c2ccccc12)NC(=O)[C@H](Cc1cnc[nH]1)NC(=O)[C@@H]1CCC(=O)N1)C(=O)N[C@@H](CCCNC(=N)N)C(=O)N1CCC[C@H]1C(=O)NCC(N)=O`, for which the pIC50 in [1] was 7.98; in the series with DU-145, below 4.40; in the series with PC-3 it was below 4.40; with MDA-MB-231, below 4.40; in the series with MCF7, below 4.40.
